# pIC50: −log10 of the molar value. Like-named read-outs stand apart in the source and are kept apart here.
# What was measured:
# [1] = Molnupiravir pharmacokinetics: NHC trough concentration in plasma and lung; type: in vivo, Syrian hamsters
# How it was run: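 MOV was given by oral gavage every 12 h, with the first dose at infection (D0), 12 h before (D-1) or 12 h after (D1). Hamsters were euthanised 15 h after the last dose on D3, giving trough values. Samples were EDTA plasma and lung lobes homogenised in 0.9 % NaCl. NHC was extracted with acetonitrile and quantified by UPLC-MS/MS (LLOQ 5 ng/mL). The partition coefficient was the lung:plasma concentration ratio.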
# SARS-CoV-2 [2] = assay: Lung histology of infected hamsters; type: in vivo, Syrian hamsters
# How it was run: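 Infected hamsters were dosed every 12 h from the time of infection. MOV was given by oral gavage under isoflurane in water with 10 % PEG400 and 2.5 % Kolliphor EL. FAV was given intraperitoneally to awake animals. Euthanasia was on D5. Lungs were collected after intratracheal instillation of 4 % formaldehyde, fixed 72 h at room temperature and paraffin-embedded. Lesions were graded semi-quantitatively (up to 4 = severe), and scores were summed.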
# SARS-CoV-2 [3] = assay: microbe, parasite or virus in culture; type: cell-based, human; conditions: for viral infectious titres at the apical side of HAE vs virus control: D2 to D4
# SARS-CoV-2 [4] = type: in vivo, Syrian hamsters
# SARS-CoV-2 [5] = type: in vivo, Syrian hamsters; conditions: 150, 300, 400 mg/kg/day BID, from D0, D3
# SARS-CoV-2 genome [6] = type: in vivo, Syrian hamsters; conditions: hamster lungs
# COVID-19 [7] = conditions: PANORAMIC trial, cited from earlier work
# SARS-CoV-2 [8] = type: in vivo, Syrian hamsters; conditions: for reduction of lung infectious viral titers vs untreated: 300 mg/kg/day BID oral, D3
# SARS-CoV-2 genome [9] = assay: Sequence analysis of the full-length viral genome in HAE supernatants; type: cell-based, human
# SARS-CoV-2 [10] = type: cell-based, human; conditions: D2 to D4
# COVID-19 [11] = conditions: phase 3 MOVE OUT trial; cited from earlier work
# cytokines in lungs = assay: Expression level of seven cytokines in lungs; type: in vivo, Syrian hamsters; conditions: 300 mg/kg/day BID from D0, D5
compound,measurement,setting,value
"O=c1nc(NO)ccn1[C@@H]1O[C@H](CO)[C@@H](O)[C@H]1O [NHC, β-D N4-hydroxycytidine]","NHC concentration in lung, 400 mg/kg/day BID compared to 150 mg/kg/day BID",[1]; 15 h after last intake,significantly higher
same,NHC plasma trough concentrations,"[1]; 15 h after last intake, MOV 150, 300, 400 mg/kg/day BID oral",comparable between doses
same,lung and plasma NHC trough concentrations between treatment strategies,"[1]; MOV 300 mg/kg/day BID from D-1, D0 or D1",no difference
same,Lung partition coefficients (ratio of lung over plasma concentrations),"[1]; dose assessment experiment, all doses",above 1
same,pulmonary partition coefficient,"[1]; therapeutic strategies experiment, 300 mg/kg/day BID",above 1
"NC(=O)c1nc(F)c[nH]c1=O [FAV, Favipiravir]",cumulative pathological scores vs untreated group,"SARS-CoV-2 [2]; FAV intraperitoneally 925 mg/kg/day BID, lungs at D5",significantly different score
"CCC(CC)COC(=O)[C@H](C)N[P@](=O)(OC[C@H]1O[C@@](C#N)(c2ccc3c(N)ncnn23)[C@H](O)[C@@H]1O)Oc1ccccc1 [RDV, Remdesivir]",infectious titres in HAE,"SARS-CoV-2 [3]; 10 μM, positive control",significantly reduced
"CC(C)C(=O)OC[C@H]1O[C@@H](n2ccc(NO)nc2=O)[C@H](O)[C@@H]1O [MOV, molnupiravir]",viral RNA yields in lungs vs control group,"SARS-CoV-2 [4]; 300 mg/kg/day BID, three treated groups (D-1, D0, D1)",did not differ significantly
same,viral RNA yields in lungs vs untreated animals,"SARS-CoV-2 [4]; 150 or 400 mg/kg/day BID oral, from D0, D3",significant lower
same,RNA viral yields in nasal washes vs untreated animals,SARS-CoV-2 [5],no significant differences
same,G to A MVs vs untreated group,SARS-CoV-2 genome [6]; 300 mg/kg/day BID,significant increase
same,mean frequency of transitions-type MVs vs untreated,SARS-CoV-2 genome [6]; 300 mg/kg/day BID,"higher in the treated group compared to the untreated group, but not significantly"
same,number of MVs with a frequency greater than 10 % vs untreated,SARS-CoV-2 genome [6]; 300 mg/kg/day BID,significant higher number
same,mean number of MVs per genome,SARS-CoV-2 genome [6]; 300 mg/kg/day BID from D0,29.5
same,time to recovery,COVID-19 [7],reduced time to recovery
same,viral load,COVID-19 [7],reduced viral load
same,reduction in the risk of hospitalisation or death,COVID-19 [7]; vaccinated patients,no reduction
same,infectious titers in clarified lung homogenates vs untreated animals,"SARS-CoV-2 [8]; 150, 300 and 400 mg/kg/day BID oral, from D0, lungs at D3",significantly lower
same,lung particle-to-infectious unit ratio vs untreated,"SARS-CoV-2 [8]; dose assessment experiment, 150-400 mg/kg/day BID",No significant differences
same,reduction of lung infectious viral titers vs untreated,SARS-CoV-2 [8]; pre-emptive (D0),1.03 log10
same,lung particles to infectious unit ratio vs control,"SARS-CoV-2 [8]; preventive (D-1), 300 mg/kg/day BID",significant elevation
same,reduction of lung infectious viral titers vs untreated,SARS-CoV-2 [8]; preventive (D-1),1.12 log10
same,average number of MVs per genome,SARS-CoV-2 genome [9]; 0.3 μM,20
same,mean frequency of transition-type MVs,SARS-CoV-2 genome [9]; 0.3 μM,0.81
same,average number of MVs per genome,SARS-CoV-2 genome [9]; 1 μM,88
same,mean frequency of transition-type MVs,SARS-CoV-2 genome [9]; 1 μM,0.97
same,average number of MVs per genome,SARS-CoV-2 genome [9]; 3 μM,18.3
same,mean frequency of transition-type MVs,SARS-CoV-2 genome [9]; 3 μM,0.89
same,"increase of type C to U-MVs, exposed vs non-exposed HAE",SARS-CoV-2 genome [9]; pooled analysis,significance found
same,cumulative pathological scores vs untreated group,"SARS-CoV-2 [2]; MOV 300 mg/kg/day BID from D0, lungs at D5",no significant difference
same,viral infectious titres at the apical side of HAE vs virus control,SARS-CoV-2 [3]; 0.3 μM,significant decrease in infectious titres was observed only at D3
same,viral infectious titres at the apical side of HAE vs virus control,SARS-CoV-2 [3]; 1 μM,Significant decrease
same,viral infectious titres at the apical side of HAE vs virus control,SARS-CoV-2 [3]; 3 μM,Significant decrease
same,pIC50,"SARS-CoV-2 [3]; Severe acute respiratory syndrome coronavirus 2, in Homo sapiens",6.00
same,viral RNA yields at the apical side of HAE vs virus control,SARS-CoV-2 [10]; 0.3 μM,no significant reduction
same,viral RNA yields at the apical side of HAE vs virus control,SARS-CoV-2 [10]; 1 μM,significant reduction was observed at D3 and D4
same,viral RNA yields at the apical side of HAE vs virus control,SARS-CoV-2 [10]; 3 μM,significant decrease
same,efficacy in reducing the risk of hospitalisation or death,COVID-19 [11],modest efficacy
same,expression of IL10 in lungs vs vehicle group,cytokines in lungs,reduction was not significant
same,expression of TNF in lungs vs vehicle group,cytokines in lungs,reduction was not significant
same,expression of cytokine CCl5 in lungs vs vehicle group,cytokines in lungs,significantly decrease
same,expression of cytokine CxCl10 in lungs vs vehicle group,cytokines in lungs,significantly decrease
